Test results: ChEMBL document CHEMBL3232808, “Synthesis, biological evaluation, and structure-activity relationships of potent noncovalent and nonpeptidic cruzain inhibitors as anti-Trypanosoma cruzi agents” (J Med Chem, 2014)

Experiments:
Trypanosoma cruzi [1] = assay: Antitrypanosomal activity against amastigote stage of lacZ expressing Trypanosoma cruzi Tulahuen after 72 hrs; assay type: functional, organism-based
Summary of the method: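 Human fibroblasts seeded 2×10^3/well in RPMI 1640 without phenol red, overnight; β-galactosidase-expressing trypomastigotes added 1.0×10^4/well. After 24 h, compounds (DMSO stocks diluted in medium) added in serial dilutions 300 to 0.4 μM, triplicate; 72 h incubation. CPRG with Nonidet P-40 (0.1% final) added, absorbance 570 nm; IC50 from curve fitting; benznidazole positive, untreated negative controls; ≥3 experiments.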

[2] = target: Cruzipain (Trypanosoma cruzi) (UniProt P25779); assay: Inhibition of Trypanosoma cruzi cruzaine expressed in Escherichia coli SG13009 using Z-FR-AMC as substrate at 100 uM after 5 mins
Cruzipain (Trypanosoma cruzi), sequence (P25779 123-467 limits assumed): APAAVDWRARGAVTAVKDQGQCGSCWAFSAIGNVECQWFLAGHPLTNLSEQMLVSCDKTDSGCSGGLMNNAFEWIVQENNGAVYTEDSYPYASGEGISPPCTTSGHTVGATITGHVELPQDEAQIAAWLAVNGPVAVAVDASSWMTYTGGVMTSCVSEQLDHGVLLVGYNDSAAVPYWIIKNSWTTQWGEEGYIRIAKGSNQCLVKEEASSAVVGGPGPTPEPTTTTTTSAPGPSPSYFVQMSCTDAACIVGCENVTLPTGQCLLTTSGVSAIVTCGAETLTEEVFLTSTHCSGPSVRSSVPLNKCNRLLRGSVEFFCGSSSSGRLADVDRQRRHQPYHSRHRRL

Cruzipain [3] = target: T1, Cruzipain (Trypanosoma cruzi, UniProt P25779); assay: Inhibition of Trypanosoma cruzi cruzaine expressed in Escherichia coli SG13009 using Z-FR-AMC as substrate after 5 mins
T1 sequence (P25779 whole entry): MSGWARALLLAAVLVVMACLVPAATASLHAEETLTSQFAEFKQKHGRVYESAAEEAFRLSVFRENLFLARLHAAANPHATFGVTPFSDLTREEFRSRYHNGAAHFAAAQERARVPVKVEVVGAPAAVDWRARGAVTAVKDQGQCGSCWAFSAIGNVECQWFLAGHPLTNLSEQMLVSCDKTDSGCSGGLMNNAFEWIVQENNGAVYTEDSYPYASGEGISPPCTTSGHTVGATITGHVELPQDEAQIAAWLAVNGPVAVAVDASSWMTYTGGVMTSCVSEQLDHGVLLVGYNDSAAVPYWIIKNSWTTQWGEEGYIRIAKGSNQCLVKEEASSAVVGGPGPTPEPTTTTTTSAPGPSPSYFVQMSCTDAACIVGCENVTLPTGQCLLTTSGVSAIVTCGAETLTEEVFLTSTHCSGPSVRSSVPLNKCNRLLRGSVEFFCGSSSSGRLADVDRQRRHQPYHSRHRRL

Mus musculus [4] = assay: Acute toxicity in BALB/c mouse at 20, 30, 50 and 50 mg/kg, ip administered at 0, 2, 4, 6 hrs respectively and measured after 24 hrs post last dose; assay type: organism-based; set-up: dose 50 mg/kg, route intraperitoneal; conditions: in vivo
Mus musculus [5] = assay: Acute toxicity in BALB/c mouse at 20, 30, 50 and 50 mg/kg, ip administered at 0, 2, 4, 6 hrs respectively and measured after last dose; assay type: organism-based; set-up: dose 50 mg/kg, route intraperitoneal; conditions: in vivo
Summary of the method: (§1)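 One female BALB/c mouse (18–20 g) per compound. Stock diluted to 5 mg/mL in sterile distilled water, given ip as cumulative doses over 6 h (20, 30, 50, 50 mg/kg at 0, 2, 4, 6 h; total 150 mg/kg). Mice observed 48 h for acute toxicity signs (chill, thirst) or death, then euthanized.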

Mus musculus [6] = assay: Acute toxicity in BALB/c mouse assessed as mortality incidence at 20, 30, 50 and 50 mg/kg, ip administered at 0, 2, 4, 6 hrs respectively and measured after 48 hrs post last dose; assay type: organism-based; set-up: dose 50 mg/kg, route intraperitoneal; conditions: in vivo; summary of the method: as §1
Trypanosoma cruzi [7] = assay: Ratio of benznidazole IC50 to compound IC50 for amastigote stage of lacZ expressing Trypanosoma cruzi Tulahuen; assay type: functional
Summary of the method: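 Human fibroblasts (2×10^3/well) were seeded overnight in phenol-red-free RPMI 1640, then infected with β-galactosidase-expressing Tulahuen trypomastigotes (1.0×10^4/well). After 24 h, compounds (DMSO stocks) were added as serial dilutions from 300 to 0.4 μM, each in triplicate. After 72 h, CPRG with 0.1% Nonidet P-40 was added and A570 read. Benznidazole was run alongside as standard. IC50s are means of ≥3 experiments.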

Cruzipain [8] = target: T1, Cruzipain; assay: Competitive inhibition of Trypanosoma cruzi cruzaine expressed in Escherichia coli SG13009 using Z-FR-AMC as substrate by Lineweaver-Burk plot analysis
Summary of the method: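 Mechanism study: eight Z-FR-AMC concentrations crossed with four inhibitor concentrations, each in triplicate, with 1.5 nM cruzain in 0.1 M sodium acetate pH 5.5, 5 mM DTT, 0.01% Triton X-100; 5 min initial rates; kinetic parameters obtained with an enzyme kinetics module.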

SMILES	IC50 (Trypanosoma cruzi [1]) [µM]	inhibition [2] [%]	IC50 (Cruzipain [3]) [µM]	further results
O=C(Cn1ccnc1[N+](=O)[O-])NCc1ccccc1 [BENZNIDAZOLE]	4.8			
O=C(COc1ccc2ccccc2c1)NCCc1nc2ccccc2o1		22		
C=CCCn1c(CCNC(=O)COc2ccccc2Cl)nc2ccccc21	11.1	89	23.9	
O=C(COc1ccc2ccccc2c1Br)NCCc1nc2cc(Cl)ccc2[nH]1		90	0.6	
O=C(COc1ccc2ccccc2c1CO)NCCc1nc2ccccc2[nH]1		80	12.7	
Cc1ccc2[nH]c(CCNC(=O)COc3ccc4ccccc4c3Br)nc2c1		97	0.62	
O=C(COc1ccccc1Cl)NCCc1cnc[nH]1		14		
O=C(COc1cccc(Br)c1)NCCc1nc2ccccc2[nH]1	> 100	96	0.8	Activity (Mus musculus [4]): Non-toxic; Activity (Mus musculus [5]): Toxic; Activity (Mus musculus [6]): Non-toxic
O=C(COc1ccccc1[N+](=O)[O-])NCCc1nc2ccccc2[nH]1	7.9	93	13.2	
O=C(CCc1ccccc1Br)NCCN1CCCCC1		7		
N#Cc1ccccc1OCC(=O)NCCc1nc2ccccc2[nH]1	6.5	81	65.1	Activity (Mus musculus [4]): Non-toxic; Activity (Mus musculus [5]): Toxic; Activity (Mus musculus [6]): Non-toxic
O=C(COc1ccccc1)NCCc1nc2ccccc2[nH]1		88		
O=C(CSc1ccccc1)NCCc1nc2ccccc2[nH]1	> 100	66	38.4	Activity (Mus musculus [4]): Non-toxic; Activity (Mus musculus [5]): Toxic; Activity (Mus musculus [6]): Non-toxic
O=C(COc1ccc(Br)cc1)NCCc1nc2ccccc2[nH]1	6.7	96	2.7	Activity (Mus musculus [4]): Non-toxic; Activity (Mus musculus [5]): Toxic; Activity (Mus musculus [6]): Non-toxic
O=Cc1c(OCC(=O)NCCc2nc3ccccc3[nH]2)ccc2ccccc12		80	13.5	
O=C(CCc1ccccc1Br)NCCc1nc2ccccc2[nH]1	34.6	51	77.5	
Cc1ccccc1OCC(=O)NCCc1nc2ccccc2[nH]1	2.8	88	4.1	Activity (Mus musculus [4]): Non-toxic; Activity (Mus musculus [5]): Toxic; Activity (Mus musculus [6]): Non-toxic
O=C(COc1ccc2ccccc2c1O)NCCc1nc2ccccc2[nH]1		51	8.2	
O=C(CCOc1ccccc1)NCCc1nc2ccccc2[nH]1		25		
O=C(COc1ccc2ccccc2c1)NCCc1cnc[nH]1		7		
Cc1ccccc1OCCNCCc1nc2ccccc2[nH]1		8		
CC(=O)n1c(CCNC(=O)COc2ccc(Br)cc2)nc2ccccc21	5.3	84	9.9	
O=C(COc1cccc2ccccc12)NCCc1nc2ccccc2[nH]1	> 100	84	5.2	
O=C(COc1ccc2ccccc2c1)NCCc1nc2ccccc2[nH]1	46.1	90	3	
O=C(COc1ccc2ccccc2c1Br)NCCc1c[nH]c2ccccc12		2		
COc1ccc2[nH]c(CCNC(=O)COc3ccc4ccccc4c3Br)nc2c1		93	0.54	
O=C(COc1ccccc1I)NCCc1nc2ccccc2[nH]1	> 100	96	1.6	Activity (Mus musculus [4]): Non-toxic; Activity (Mus musculus [5]): Toxic; Activity (Mus musculus [6]): Toxic
O=C(COc1ccc2ccccc2c1Br)NCCc1nc2ccccc2[nH]1	16.2	92	0.21	Ki (Cruzipain [8]): 0.082 µM
O=C(COc1ccccc1F)NCCc1nc2ccccc2[nH]1	> 100	92	5.3	Activity (Mus musculus [4]): Non-toxic; Activity (Mus musculus [5]): Toxic; Activity (Mus musculus [6]): Non-toxic

Second part, led by results:

IC50 (Trypanosoma cruzi [1]) [µM]	inhibition [2] [%]	IC50 (Cruzipain [3]) [µM]	SMILES	further results
	5		Cc1ccccc1OCC(=O)NCCc1c[nH]c2ccccc12	
> 100	92	3	O=C(COc1ccccc1Cl)NCCc1nc2ccccc2[nH]1	
	3		Cc1ccccc1OCC(=O)NCCN1CCCCC1	
	2		Cc1ccccc1OCC(=O)NCCC(=O)Nc1ccccc1O	
	4		Nc1ccccc1NC(=O)CCNC(=O)COc1ccccc1[N+](=O)[O-]	
	25		CC(=O)Nc1ccccc1OCC(=O)NCCc1nc2ccccc2[nH]1	
	43		Nc1ccccc1OCC(=O)NCCc1nc2ccccc2[nH]1	
1.6	89	0.8	O=C(COc1ccccc1Br)NCCc1nc2ccccc2[nH]1	Ratio IC50 (Trypanosoma cruzi [7]): 3
	8		Cc1ccccc1OCC(=O)NCCC(=O)NCc1ccccc1	
	47		CC(=O)n1c(CCNC(=O)COc2ccccc2[N+](=O)[O-])nc2ccccc21	
	4		Cc1ccccc1OCC(=O)NCCC(=O)Nc1ccccc1	
	13		Cc1cc(C)c(C#N)c(SCCNC(=O)COc2ccccc2C)n1	
	1		O=C(COc1ccccc1Br)NCCN1CCCCC1	
2.9	33		Cc1ccccc1OCC(=O)NCCc1nc2ccccc2o1	
	8		Cc1ccccc1OCC(=O)NCCC(=O)O	
	14		O=C(COc1ccc2ccccc2c1)NCCC(=O)Nc1ccccc1O	
